Data on eleven molecules can be found in ChEMBL document CHEMBL3352302, “Synthesis of new compounds with promising antiviral properties against group A and B Human Rhinoviruses” (Bioorg Med Chem, 2014).

Values after ≈ are worked out from the molar mass of the structure shown. Active and inactive are the calls of the source. No cut-off for these calls is given here.

Data set [1] is described as follows: Protective index, ratio of CD50 for human HeLa cells to ID50 for Human rhinovirus 14. An outline of the steps: (§1)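 PI = CD₅₀/ID₅₀. For CD₅₀, HeLa (Ohio strain) monolayers in DMEM with 10% fetal calf serum were exposed to a range of compound concentrations at 37 °C, 5% CO₂. Morphology was checked by light microscopy at 24, 48 and 72 h. Viability read by MTT; CD₅₀ = concentration reducing control absorbance by 50%. ID₅₀ came from the plaque-reduction virus-yield assay.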

A short description of data set [2]: Protective index, ratio of CD50 for human HeLa cells to ID50 for Human rhinovirus 39. An outline of the steps:
as §1

The subject of data set [3] is rhinovirus B14. The data set is described as follows: Antiviral activity against Human rhinovirus 14 assessed as reduction in virus yield after 24 to 36 hrs by agar plaque assay. Particulars: Rhinovirus B; read-out: ID50 (the source's name). Format: functional. An outline of the steps:
(§2)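 Virus-yield reduction: infected monolayers given serial dilutions of compound, incubated 24–36 h at 33 °C, 3% CO₂ until cytopathic effect in controls was almost total. Monolayers then frozen and thawed; virus in supernatant titrated by plaque assay (50% plaque reduction in Hep-2 cells). ID₅₀ is the concentration inhibiting plaque formation by 50%, from dose–response curves by linear regression.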

For the next data set, the system named is rhinovirus A39. Nature of the data set: Antiviral activity against Human rhinovirus 39 assessed as reduction in virus yield after 24 to 36 hrs by agar plaque assay. Particulars: Rhinovirus A; read-out: ID50 (the source's name). Format: functional. A digest of the protocol: as §2
Data set [4] is described as follows: Cytotoxicity against human HeLa cells after 24 to 72 hrs by MTT assay. Particulars: read-out: CD50 (the source's name). Format: cell-based. An outline of the steps:
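HeLa (Ohio strain) monolayers in DMEM with 1% non-essential amino acids, penicillin/streptomycin and 10% FCS at 37 °C, 5% CO₂, exposed to various compound concentrations. Morphology (rounding, shrinking, detachment) was checked by light microscopy at 24, 48 and 72 h, and viability read by MTT colorimetry. CD₅₀ is the concentration reducing control absorbance by 50%.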

Data set [5] deals with rhinovirus B14. The data set is described as follows: Antiviral activity against Human rhinovirus 14 assessed as reduction in virus yield at 5 ug/ml added within 3 hrs after infection by agar plaque assay. The class given is functional, organism-based. A digest of the protocol:
(§3)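 HRV14 (group A, ATCC; working stocks prepared as cellular lysates in DMEM with 2% heat-inactivated FCS). Compound was added to cells at different times, from h −1 to several hours post infection, and incubated 24–36 h at 33 °C, 3% CO₂ until cytopathic effect in controls was almost total. Monolayers were then freeze-thawed and supernatant virus titrated by plaque assay.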

Data set [6] has as its system rhinovirus B14. Nature of the data set: Antiviral activity against Human rhinovirus 14 assessed as reduction in virus yield at 5 ug/ml added 4 to 5 hrs after infection by agar plaque assay. Format: functional, organism-based. A digest of the protocol:
as §3

In data set [7] the test system is rhinovirus B14. Nature of the data set: Reversible antiviral activity against Human rhinovirus 14 assessed as reduction in virus yield by agar plaque assay. The class given is functional, organism-based.

For `CC(=O)c1ccc(OCCCOCc2ccc3c(c2)OCO3)cc1`, the PI in data set [1] and in data set [2] was 8 each time. In addition, the IC50 with rhinovirus B14 [3] and in the data set with rhinovirus A39 was 6 µg/mL (≈ 18.3 µM) throughout. Moreover, the CC50 in data set [4] came out at 50 µg/mL (≈ 152 µM).

On to `CCOC(=O)c1ccc(OCCC2CCN(c3ccc(C)nn3)CC2)cc1` [PIRODAVIR], for which the PI in data set [1] stood at 258; in data set [2], 516. Further, the values for the IC50 in the data set on rhinovirus B14 [3] and in the data set with rhinovirus A39 were 0.012 µg/mL (≈ 0.0325 µM) and 0.006 µg/mL (≈ 0.0162 µM), respectively. The result with rhinovirus B14 [5] was Active. Further, the outcome in the data set with rhinovirus B14 [6] was inactive. The CC50 in data set [4] came to 3.1 µg/mL (≈ 8.39 µM).

On to `CCOc1nc2ccc(OCCCOc3ccc(C#N)cc3)cc2o1`, for which the PI in data set [1] is 2; in data set [2] it was 33. Besides, the figures for the IC50 in the data set with rhinovirus B14 [3] and in the data set with rhinovirus A39 were 25 µg/mL (≈ 73.9 µM) and 1.5 µg/mL (≈ 4.43 µM), respectively. Besides, the CC50 in data set [4] was found to be 50 µg/mL (≈ 148 µM).

With `CC(=O)c1ccc(OCCCOc2ccc3c(c2)OCO3)cc1`, the PI in data set [1] and in data set [2] was 1 in each case. Further, the IC50 in the data set with rhinovirus B14 [3] and in the data set on rhinovirus A39 was 25 µg/mL (≈ 79.5 µM) in each case. In addition, in data set [4], the CC50 turned out to be 25 µg/mL (≈ 79.5 µM).

In the case of `Fc1ccc(OCCCOc2ccc3c(c2)OCO3)cc1`, the PI in data set [1] and in data set [2] was 1 throughout. The IC50 with rhinovirus B14 [3] and in the data set on rhinovirus A39 was 25 µg/mL (≈ 86.1 µM) each time. Also, the CC50 in data set [4] worked out at 25 µg/mL (≈ 86.1 µM).

In the case of `CCOc1nc2ccc(OCCCOc3ccc4c(c3)OCO4)cc2o1`, the PI in data set [1] is 8; in data set [2], 16. The IC50 with rhinovirus B14 [3] turned out to be 25 µg/mL (≈ 70 µM); in the data set with rhinovirus A39, 12 µg/mL (≈ 33.6 µM). Also, in data set [4], the CC50 came to 200 µg/mL (≈ 560 µM).

Regarding `Cc1cc(OCCCOc2ccc3c(c2)OCO3)on1`, the PI in data set [1] is on record as 2; in data set [2], 4. Also, the IC50 in the data set on rhinovirus B14 [3] is 25 µg/mL (≈ 90.2 µM); with rhinovirus A39, 12 µg/mL (≈ 43.3 µM). The CC50 in data set [4] was 50 µg/mL (≈ 180 µM).

Take `CCOC(=O)c1ccc(OCCCOCCc2cc(C)no2)cc1`: the PI in data set [1] and in data set [2] was 714 in each case. In addition, the IC50 with rhinovirus B14 [3] and in the data set with rhinovirus A39 was 0.07 µg/mL (≈ 0.21 µM) in each case. Moreover, in data set [4], the CC50 came out at 50 µg/mL (≈ 150 µM).

As to `CC(=O)c1ccc(OCCCOCCc2cc(C)no2)cc1`, the PI is reported as 2 in data set [1] and 8 in data set [2]. The IC50 came to 25 µg/mL (≈ 82.4 µM) in the data set on rhinovirus B14 [3] and 6 µg/mL (≈ 19.8 µM) with rhinovirus A39. In addition, the CC50 in data set [4] worked out at 50 µg/mL (≈ 165 µM).

As to `Cc1cc(CCOCCCOc2ccc3c(c2)OCO3)on1`, the PI in data set [1] and in data set [2] was 1 throughout. Besides, the IC50 in the data set on rhinovirus B14 [3] and with rhinovirus A39 was 50 µg/mL (≈ 164 µM) each time. The CC50 in data set [4] is 50 µg/mL (≈ 164 µM).

For the molecule `CCOc1nc2ccc(OCCCOc3ccc(C(C)=O)cc3)cc2o1`, the PI in data set [1] is reported as 400; in data set [2] it was 2000. The IC50 with rhinovirus B14 [3] turned out to be 0.5 µg/mL (≈ 1.41 µM); in the data set on rhinovirus A39 it was 0.1 µg/mL (≈ 0.281 µM). Besides, the result with rhinovirus B14 [5] and in the data set with rhinovirus B14 [7] was Active. In the data set on rhinovirus B14 [6], the result was inactive. Also, the CC50 in data set [4] stood at 200 µg/mL (≈ 563 µM).
